Experimental data reported in ChEMBL document CHEMBL5678798 (Clin Cancer Res, 2009).
Calls of active or inactive are those of the source. The rule behind the calls is not given here.

Experiments:
[1] = target: Fibroblast growth factor receptor 2 (Homo sapiens) (UniProt P21802); assay: Inhibition of N-terminal, His6-tagged recombinant human FGFR2 (456 to 765 residues) expressed in baculovirus infected Sf21 cells at 0.3 uM by filter binding assay relative to control
[2] = Inhibition of recombinant mouse N-terminal 6His-tagged full length P110alpha/full length mouse […] expressed in baculovirus infected Sf21 cells at 3 uM by filter binding assay relative to control; conditions: condition cancer
[3] = tested on: EJM; assay: Antiproliferative activity against human EJM cells assessed as reduction in cell viability after 72 hrs by CellTiter-Glo assay; format: functional, cell-based
Method in brief: (§1)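 Cells seeded in 96-well plates, left overnight at 37°C, then exposed to a range of test concentrations for 72 h. Viability read by CellTiter-Glo luminescence; IC50 from four-parameter curve fit. Lines kept at 37°C, 5% CO2, in recommended growth medium.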

[4] = target: Protein kinase C iota type (Homo sapiens) (UniProt P41743); assay: Inhibition of N-terminal His6-tagged recombinant full-length human PKCiota expressed in Sf21 cells at 0.3 uM by filter binding assay relative to control
Method in brief: (§2)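 Outsourced single-concentration screen in a commercial panel of 233 protein kinases, run as radiometric filter-binding activity assays. Test agent was tested at 0.3 or 3 µmol/L, as given in each line, from a 10 mmol/L DMSO stock. Activity is expressed as percent inhibition relative to control.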

[5] = target: Phosphatidylinositol 4,5-bisphosphate 3-kinase catalytic subunit alpha isoform (Homo sapiens, UniProt P42336); assay: Inhibition of PI3Kalpha (unknown origin)
[6] = target: Serine/threonine-protein kinase SIK2 (Homo sapiens, UniProt Q9H0K1); assay: Inhibition of SIK2 (unknown origin)
Serine/threonine-protein kinase SIK2, sequence (Q9H0K1 whole entry): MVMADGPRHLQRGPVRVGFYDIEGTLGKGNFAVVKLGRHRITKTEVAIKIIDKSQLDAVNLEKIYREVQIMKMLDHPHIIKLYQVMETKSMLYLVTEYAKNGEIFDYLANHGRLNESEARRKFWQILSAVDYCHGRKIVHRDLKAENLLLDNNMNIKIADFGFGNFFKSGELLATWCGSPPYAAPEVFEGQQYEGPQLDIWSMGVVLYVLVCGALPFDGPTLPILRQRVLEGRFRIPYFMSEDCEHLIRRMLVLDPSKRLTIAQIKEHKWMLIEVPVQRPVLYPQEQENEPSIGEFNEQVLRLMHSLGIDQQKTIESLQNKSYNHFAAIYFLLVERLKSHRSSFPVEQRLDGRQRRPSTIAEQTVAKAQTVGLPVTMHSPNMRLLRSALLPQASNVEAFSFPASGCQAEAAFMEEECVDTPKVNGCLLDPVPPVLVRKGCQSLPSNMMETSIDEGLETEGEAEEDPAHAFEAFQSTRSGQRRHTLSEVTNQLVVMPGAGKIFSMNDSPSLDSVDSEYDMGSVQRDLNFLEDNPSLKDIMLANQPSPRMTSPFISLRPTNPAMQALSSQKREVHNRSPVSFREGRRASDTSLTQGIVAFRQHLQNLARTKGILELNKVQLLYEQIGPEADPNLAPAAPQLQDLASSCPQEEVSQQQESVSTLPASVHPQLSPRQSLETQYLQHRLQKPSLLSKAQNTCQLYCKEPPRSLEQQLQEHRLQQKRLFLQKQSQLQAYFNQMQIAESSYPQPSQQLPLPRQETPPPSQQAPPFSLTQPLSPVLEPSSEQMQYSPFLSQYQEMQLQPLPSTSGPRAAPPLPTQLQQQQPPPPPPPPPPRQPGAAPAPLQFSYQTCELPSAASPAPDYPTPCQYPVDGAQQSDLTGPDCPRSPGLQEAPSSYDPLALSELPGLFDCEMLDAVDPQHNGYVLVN

[7] = target: Tyrosine-protein kinase Yes (Homo sapiens) (UniProt P07947); assay: Inhibition of N-terminal His6 tagged recombinant full-length human Yes expressed in baculovirus infected Sf21 cells at 0.3 uM by filter binding assay relative to control; method in brief: as §2
Tyrosine-protein kinase Yes (Homo sapiens), sequence (P07947 2-543 limits assumed): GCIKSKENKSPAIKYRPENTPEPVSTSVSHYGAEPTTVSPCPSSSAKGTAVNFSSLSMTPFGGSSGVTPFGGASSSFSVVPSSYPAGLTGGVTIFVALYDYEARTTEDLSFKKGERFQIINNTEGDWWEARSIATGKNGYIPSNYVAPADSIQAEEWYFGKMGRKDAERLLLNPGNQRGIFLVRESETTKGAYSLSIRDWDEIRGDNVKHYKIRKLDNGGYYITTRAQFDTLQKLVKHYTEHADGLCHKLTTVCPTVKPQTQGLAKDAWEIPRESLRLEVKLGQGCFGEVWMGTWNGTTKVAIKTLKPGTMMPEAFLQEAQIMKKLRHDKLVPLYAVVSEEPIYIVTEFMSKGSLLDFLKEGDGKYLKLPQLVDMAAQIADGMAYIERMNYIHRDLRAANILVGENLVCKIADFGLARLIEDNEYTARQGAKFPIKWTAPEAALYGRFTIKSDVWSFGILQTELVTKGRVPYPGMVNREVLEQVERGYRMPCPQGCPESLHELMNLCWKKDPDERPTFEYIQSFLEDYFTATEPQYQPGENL

[8] = tested on: MCF7; assay: Induction of cell cycle arrest in human MCF7 cells assessed as decrease in cells accumulation at S phase at 0.03 to 10 uM incubated for 24 to 48 hrs by propidium iodide staining based flow cytometric analysis; format: functional; conditions: dose 0.03-10 µM, time lower 24.0 hrs, time upper […]
Method in brief: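 COLO 205, MCF-7 or NCI-H929 cells seeded in 96-well plates overnight at 37°C, then exposed to DMSO or increasing compound concentrations for 24 or 48 h. Fixed and stained with propidium iodide (Vindelov method), then analysed by flow cytometry for sub-G1, G1, S and G2-M fractions. Experiment repeated twice.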

[9] = target: Mitogen-activated protein kinase 1 (Homo sapiens) (UniProt P28482); assay: Inhibition of N-terminal GST-tagged recombinant human MAPK2 expressed in Escherichia coli at 0.3 uM by filter binding assay relative to control; method in brief: as §2
[10] = tested on: JJN-3; assay: Antiproliferative activity against human JJN-3 cells assessed as reduction in cell viability after 72 hrs by CellTiter-Glo assay; format: functional, cell-based; conditions: JJN-3, 72 h; method in brief: as §1
[11] = target: PI3K p110 alpha/p85 alpha (Mus musculus) (UniProt P26450+P42337); assay: Inhibition of recombinant mouse N-terminal 6His-tagged full length P110alpha/full length mouse p85alpha expressed in baculovirus infected Sf21 cells at 0.3 uM by filter binding assay relative to control
[12] = target: Tyrosine-protein kinase ZAP-70 (Homo sapiens, UniProt P43403); assay: Inhibition of ZAP70 (unknown origin)
[13] = tested on: KMS-12-BM; assay: Antiproliferative activity against human KMS-12-BM cells assessed as reduction in cell viability after 72 hrs by CellTiter-Glo assay; format: functional, cell-based; method in brief: as §1
[14] = target: T1, Tyrosine-protein kinase BTK (Homo sapiens, UniProt Q06187); assay: Inhibition of N-terminal His6-tagged recombinant full-length human BTK expressed in baculovirus infected Sf21 cells by filter binding assay
T1 sequence (Q06187 whole entry): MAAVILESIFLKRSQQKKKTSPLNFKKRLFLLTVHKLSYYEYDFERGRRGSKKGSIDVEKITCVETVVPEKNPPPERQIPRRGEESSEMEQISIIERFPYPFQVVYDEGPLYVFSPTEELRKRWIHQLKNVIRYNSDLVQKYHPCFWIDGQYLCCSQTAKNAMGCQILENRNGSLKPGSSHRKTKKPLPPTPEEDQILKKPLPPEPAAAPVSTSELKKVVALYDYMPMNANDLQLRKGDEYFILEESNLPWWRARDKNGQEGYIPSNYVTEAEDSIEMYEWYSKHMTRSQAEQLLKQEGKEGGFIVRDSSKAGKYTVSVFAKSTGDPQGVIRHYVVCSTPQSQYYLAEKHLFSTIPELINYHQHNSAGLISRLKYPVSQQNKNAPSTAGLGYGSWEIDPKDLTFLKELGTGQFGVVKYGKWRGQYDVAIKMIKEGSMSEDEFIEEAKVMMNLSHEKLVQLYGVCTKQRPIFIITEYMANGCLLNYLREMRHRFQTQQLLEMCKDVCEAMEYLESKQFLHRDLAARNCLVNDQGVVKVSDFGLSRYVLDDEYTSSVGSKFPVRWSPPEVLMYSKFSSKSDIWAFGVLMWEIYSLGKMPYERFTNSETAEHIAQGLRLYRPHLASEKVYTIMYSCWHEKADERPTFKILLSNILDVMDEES

[15] = target: Inhibitor of nuclear factor kappa-B kinase subunit beta (Homo sapiens, UniProt O14920); assay: Inhibition of IKK2 (unknown origin)
Inhibitor of nuclear factor kappa-B kinase subunit beta, sequence (O14920 whole entry): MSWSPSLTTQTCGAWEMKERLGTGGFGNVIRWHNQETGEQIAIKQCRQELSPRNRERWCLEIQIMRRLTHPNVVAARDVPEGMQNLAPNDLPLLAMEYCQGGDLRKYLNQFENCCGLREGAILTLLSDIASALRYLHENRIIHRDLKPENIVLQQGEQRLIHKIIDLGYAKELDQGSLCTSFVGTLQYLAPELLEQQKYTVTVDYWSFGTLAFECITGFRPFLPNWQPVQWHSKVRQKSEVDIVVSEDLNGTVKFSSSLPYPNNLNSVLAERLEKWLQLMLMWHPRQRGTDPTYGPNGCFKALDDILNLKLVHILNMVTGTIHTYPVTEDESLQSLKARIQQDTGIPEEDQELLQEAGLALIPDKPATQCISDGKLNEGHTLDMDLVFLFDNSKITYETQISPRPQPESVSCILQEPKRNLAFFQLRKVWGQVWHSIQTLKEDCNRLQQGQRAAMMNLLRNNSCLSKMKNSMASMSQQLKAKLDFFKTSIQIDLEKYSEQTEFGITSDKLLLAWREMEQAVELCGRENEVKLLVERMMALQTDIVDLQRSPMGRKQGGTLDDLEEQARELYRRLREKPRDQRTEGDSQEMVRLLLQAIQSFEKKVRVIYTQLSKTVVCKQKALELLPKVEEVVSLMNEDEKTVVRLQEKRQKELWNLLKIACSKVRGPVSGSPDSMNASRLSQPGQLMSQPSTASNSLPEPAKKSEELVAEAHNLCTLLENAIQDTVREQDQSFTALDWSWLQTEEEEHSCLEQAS

[16] = tested on: NCI-H929; assay: Antiproliferative activity against human NCI-H929 cells assessed as reduction in cell viability after 72 hrs by CellTiter-Glo assay; format: functional, cell-based; conditions: NCI-H929, 72 h; method in brief: as §1
[17] = target: Calcium/calmodulin-dependent protein kinase type IV (Homo sapiens) (UniProt Q16566); assay: Inhibition of C-terminal His6-tagged recombinant full length human CaMKIV expressed in baculovirus infected Sf21 cells at 3 uM by filter binding assay relative to control
Method in brief: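 KinaseProfiler panel of 233 kinases: radiometric filter-binding activity assays with compound at 0.3 or 3 µmol/L. Read-out is percent inhibition.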

[18] = target: Insulin receptor (Mus musculus) (UniProt P15208); conditions: CD-1, dose 30.0 mg/kg, route po, time 21.0 day
Insulin receptor (Mus musculus), sequence (P15208 28-748 limits assumed): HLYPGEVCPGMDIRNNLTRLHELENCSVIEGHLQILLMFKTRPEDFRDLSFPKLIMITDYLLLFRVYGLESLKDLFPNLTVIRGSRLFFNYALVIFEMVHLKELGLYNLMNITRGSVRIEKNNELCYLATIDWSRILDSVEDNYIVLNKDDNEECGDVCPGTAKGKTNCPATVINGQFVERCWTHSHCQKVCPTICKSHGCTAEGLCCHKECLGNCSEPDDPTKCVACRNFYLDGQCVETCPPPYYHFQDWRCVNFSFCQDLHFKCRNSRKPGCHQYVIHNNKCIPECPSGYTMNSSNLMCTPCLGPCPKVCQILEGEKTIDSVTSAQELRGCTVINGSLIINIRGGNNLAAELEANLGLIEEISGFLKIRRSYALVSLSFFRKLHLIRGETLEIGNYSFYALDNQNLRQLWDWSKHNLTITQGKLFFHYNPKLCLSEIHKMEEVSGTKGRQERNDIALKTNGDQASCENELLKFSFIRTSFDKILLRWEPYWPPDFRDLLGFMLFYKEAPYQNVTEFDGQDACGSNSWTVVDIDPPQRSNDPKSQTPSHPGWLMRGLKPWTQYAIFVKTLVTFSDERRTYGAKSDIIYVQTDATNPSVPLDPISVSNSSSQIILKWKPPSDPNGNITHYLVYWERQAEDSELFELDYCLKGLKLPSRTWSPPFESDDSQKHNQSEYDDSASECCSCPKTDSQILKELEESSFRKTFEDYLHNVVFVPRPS
Insulin receptor (Mus musculus), sequence (P15208 753-1372 limits assumed): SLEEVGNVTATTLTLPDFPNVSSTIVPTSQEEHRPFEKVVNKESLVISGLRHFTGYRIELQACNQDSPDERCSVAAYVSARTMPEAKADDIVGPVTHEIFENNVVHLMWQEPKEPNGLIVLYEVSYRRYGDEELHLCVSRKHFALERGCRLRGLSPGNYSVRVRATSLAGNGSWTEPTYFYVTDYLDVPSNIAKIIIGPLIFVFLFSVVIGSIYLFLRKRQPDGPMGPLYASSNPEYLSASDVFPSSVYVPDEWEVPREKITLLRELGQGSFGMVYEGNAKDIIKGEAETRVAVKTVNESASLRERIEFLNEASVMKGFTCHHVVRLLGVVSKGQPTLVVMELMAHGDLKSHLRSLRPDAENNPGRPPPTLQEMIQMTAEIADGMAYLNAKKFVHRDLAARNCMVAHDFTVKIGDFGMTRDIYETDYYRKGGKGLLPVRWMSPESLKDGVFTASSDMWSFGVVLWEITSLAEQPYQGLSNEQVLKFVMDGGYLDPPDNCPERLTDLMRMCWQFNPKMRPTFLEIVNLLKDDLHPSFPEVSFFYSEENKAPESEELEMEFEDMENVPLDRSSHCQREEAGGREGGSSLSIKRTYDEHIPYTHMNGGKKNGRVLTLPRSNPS

[19] = target: T1, Tyrosine-protein kinase BTK; assay: Inhibition of N-terminal His6-tagged recombinant full-length human BTK expressed in baculovirus infected Sf21 cells at 0.3 uM by filter binding assay relative to control; method in brief: as §2
[20] = target: Dual specificity protein kinase CLK2 (Homo sapiens) (UniProt P49760); assay: Inhibition of N-terminal GST-tagged recombinant human CLK2 (138 to end residues) expressed in baculovirus infected Sf21 cells at 0.3 uM by filter binding assay relative to control; method in brief: as §2
[21] = target: Insulin receptor-related protein (Homo sapiens, UniProt P14616); assay: Inhibition of N-terminal 6His-tagged recombinant human IRR (944 to 1266 residues) expressed in baculovirus infected Sf21 cells by filter binding assay
[22] = target: Fibroblast growth factor receptor 1 (Homo sapiens, UniProt P11362); assay: Inhibition of N-terminal GST-tagged recombinant human FGFR1 (456 to 765 residues) expressed in baculovirus infected Sf21 cells by filter binding assay
[23] = target: RAC-alpha serine/threonine-protein kinase (Homo sapiens, UniProt P31749); assay: Inhibition of AKT1 (unknown origin)
[24] = target: Serine/threonine-protein kinase D2 (PRKD2) (Homo sapiens) (UniProt Q9BZL6); assay: Inhibition of N-terminal His6 tagged, recombinant full-length human PKD2 expressed in Sf21 cells at 0.3 uM by filter binding assay relative to control
[25] = Antiproliferative activity against human L-82 cells assessed as reduction in cell viability after 72 hrs by CellTiter-Glo assay; format: functional, cell-based; conditions: L-82, 72 h; method in brief: as §1
[26] = target: Mitogen-activated protein kinase kinase kinase 9 (Homo sapiens) (UniProt P80192); assay: Inhibition of N-terminal 6His-tagged recombinant human MLK1 (134 to 414 residues) expressed in baculovirus infected Sf21 cells at 0.3 uM by filter binding assay relative to control; method in brief: as §2
[27] = target: Inhibitor of nuclear factor kappa-B kinase subunit alpha (Homo sapiens, UniProt O15111); assay: Inhibition of IKK1 (unknown origin)
[28] = Cytotoxicity against human PREC cells assessed as growth inhibition after 72 hrs by CellTiter-Glo assay relative to control; format: toxicity, cell-based; conditions: read-out: GI
[29] = target: Insulin receptor (Mus musculus) (UniProt P15208); conditions: CD-1, dose 30.0 mg/kg, route po, time 4.0 hrs

Fibroblast growth factor receptor 2 (Homo sapiens), sequence (P21802 22-821 limits assumed): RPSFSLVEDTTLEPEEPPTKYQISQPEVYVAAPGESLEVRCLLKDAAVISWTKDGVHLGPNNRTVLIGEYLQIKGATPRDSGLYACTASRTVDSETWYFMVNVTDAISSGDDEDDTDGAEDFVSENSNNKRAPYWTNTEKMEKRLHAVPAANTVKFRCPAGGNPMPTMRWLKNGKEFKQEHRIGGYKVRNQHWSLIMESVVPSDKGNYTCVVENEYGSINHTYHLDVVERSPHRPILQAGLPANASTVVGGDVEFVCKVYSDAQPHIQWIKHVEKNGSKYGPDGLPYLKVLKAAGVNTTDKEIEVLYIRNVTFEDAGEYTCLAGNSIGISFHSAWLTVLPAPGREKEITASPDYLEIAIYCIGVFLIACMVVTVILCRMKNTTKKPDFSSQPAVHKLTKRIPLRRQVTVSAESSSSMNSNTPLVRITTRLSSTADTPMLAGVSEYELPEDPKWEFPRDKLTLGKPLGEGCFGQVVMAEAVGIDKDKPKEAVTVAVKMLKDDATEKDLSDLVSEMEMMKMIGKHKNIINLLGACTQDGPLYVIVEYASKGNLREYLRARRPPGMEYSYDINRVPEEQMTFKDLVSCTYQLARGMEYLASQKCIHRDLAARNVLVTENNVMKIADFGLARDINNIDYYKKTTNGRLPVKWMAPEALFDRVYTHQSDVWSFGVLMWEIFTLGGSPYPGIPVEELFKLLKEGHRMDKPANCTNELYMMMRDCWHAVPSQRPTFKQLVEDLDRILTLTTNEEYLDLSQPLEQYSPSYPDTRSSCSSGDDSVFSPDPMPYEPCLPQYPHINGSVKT

In the case of CCc1cc(Nc2nccc(-c3c(-c4ccc(OC)c(C(=O)Nc5c(F)cccc5F)c4)nc4ccccn34)n2)c(OC)cc1N1CCC(N2CCN(S(C)(=O)=O)CC2)CC1, the inhibition [1] is reported as 21%, the inhibition at 3 µM [2] is reported as 0% and the IC50 [3] is reported as > 30 µM. For the same compound, the inhibition [4] was 0%, the IC50 [5] was > 10 µM and the IC50 [6] was > 10 µM. For the same compound, the inhibition [7] was 0%, the Activity [8] was “Active” and the inhibition [9] was -10%. For the same compound, the IC50 [10] was > 30 µM, the inhibition [11] was -10% and the IC50 [12] was > 20 µM. The IC50 [13] was 113 nM, the IC50 [14] was 357 nM and the IC50 [15] was 13 µM. The IC50 [16] was 81 nM, the inhibition [17] was 10% and the inhibition [18] was “inactive”. It also gave an inhibition [19] of 11%, an inhibition [20] of 0% and an IC50 [21] of 488 nM. The IC50 [22] was 1880 nM, the IC50 [23] was > 10 µM and the inhibition [24] was 4%. The IC50 [25] was > 30 µM, the inhibition [26] was 1% and the IC50 [27] was 13 µM. The inhibition at 72 h [28] was 45% and the inhibition [29] was “inactive”.
